Test results as given in article PMC7346264 (ACS Omega, 2020).
Values joined by “and” are separate entries in the source; they are usually repeats but may differ in a detail not shown here. Equal values may be shown once. Read-outs that look alike come from different tables or passages of the source. Where no end group is shown, it is not given here.

Experiments:
[1] = type: in vitro ADME, human; conditions: for original content still present / detected in plasma: after 1 month of storage at −80 °C, P100 plasma; for T90 in days (±SEM) in P100 plasma: 50 nM, T90 extrapolated
Outline: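 Cell-free plasma from BD P100 tubes spiked with the training peptide mix, 50 nM each (final). Aliquots stored at 4, −35 or −80 °C for up to 1 month. Sampled before storage and at 1, 7 and 30 days. Each 50 µL sample was acidified-acetonitrile precipitated, sonicated, boiled and centrifuged, then run by UPLC–MS/MS. Content normalised to baseline. T90 extrapolated from first-order decay fits.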

[2] = type: in vitro ADME, human; conditions: time frame of 7.5 h, at both 4 and 21 °C, all tubes
Outline: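 Fresh donor whole blood, in EDTA, EDTA plus protease-inhibitor cocktail (1:100 final), BD P100 or BD P800 tubes, held 30 min at 4, 21 or 37 °C. Then spiked with peptide mix at 10 nM each (final). Sampled at 0, 2.5, 5 and 7.5 h and centrifuged. Plasma acetonitrile/formic acid precipitated and analysed by amide UPLC–ESI(+)–MS/MS MRM. T0-normalised ln areas fitted first-order (λ). T50/T90 reported ±SEM by error propagation, n = 4.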

[3] = type: in vitro ADME, human; conditions: whole blood
Outline: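 Validation arm: fresh whole blood in EDTA or BD P100 tubes, equilibrated 30 min at 4 °C. Spiked with four peptides not used in training, 10 nM each (final). Aliquots taken at 0–7.5 h and centrifuged 1800g for 10 min. Plasma deproteinised with acidified acetonitrile, then quantified by UPLC–MS/MS MRM. Decay constant taken from the ln-linear slope. T50/T90 derived assuming first-order kinetics, SEM by error propagation.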

[4] = storage at 4 °C, n = 4, up to 1 month
[5] = storage at −35 °C, n = 4, thawed once, up to 1 month
[6] = storage at −80 °C, n = 4, thawed once, up to 1 month
[7] = external validation, P100 tube, 4 °C
[8] = head-to-head comparison, EDTA sampling tube at 4 °C
[9] = head-to-head comparison, P100 sampling tube at 4 °C

Substance	original content still present / detected in plasma [1]	T90 in days (±SEM) in P100 plasma [1, 4]	T90 in days (±SEM) in P100 plasma [1, 5]	T90 in days (±SEM) in P100 plasma [1, 6]	T50 [±SEM] [3, 7]	T90 [±SEM] (time where 90% of the peptide is still present) [3, 7]	decay constant (λ) [±SEM] [3, 7]	other results
SIFTLVA [Q184, SIFTLVA]	~25%	2.24 (±0.20) days	2.56 (±0.21) days	2.6 days and 2.61 (±0.23) days				degradation of the peptide in whole blood [2]: no degradation
ESRLPKIRFDFIFPRKK [Q054]					1.87 [±0.17] h	0.28 [±0.03] h	–0.00619 [±0.00056]	
SDLPFEH [Q164, SDLPFEH]	more than 95%	0.95 (±0.23) days	33.8 (±45.91) days	96.3 (±136.01) days				
SNLVECVFSLFKKCN [Q076]		1.24 (±0.03) days	20.4 (±13.67) days	13.2 (±4.80) days				
SGSLSTFFRLFNRSFTQALGK [Q176]	more than 95%	0.48 (±0.02) days	16.4 (±6.98) days	46.4 (±64.18) days				
ESRVSRIILDFLFQRKK [Q055]					1.49 [±0.12] h	0.23 [±0.02] h	–0.00776 [±0.00064]	T50 [±SEM] [3, 8]: 1.35 [±0.33] h; T90 [±SEM] [3, 8]: 0.21 [±0.05] h; decay constant (λ) [±SEM] [3, 8]: –0.00856 [±0.0021]; T50 [±SEM] [3, 9]: 2.07 [±0.36] ^a h; T90 [±SEM] [3, 9]: 0.31 [±0.05] ^a h; decay constant (λ) [±SEM] [3, 9]: –0.00559 [±0.00098]
